High-throughput results deposited in PubChem BioAssay by several laboratories.
STAT1 inh: STAT1 signaling inhibitors, primary screen, cell-based, HTS, luciferase reporter | NIH 3T3 STAT1-luciferase reporter, IFN-gamma, luminescence | inhibition, % at 5.5 µM | 200,000 compounds, 0.35% hits | AID 920, 2007;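 active = inhibition above a set limit, the mean inhibition across all tested compounds plus 3 SD, cut at about 34% in these data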
APP 5'UTR act: activators of APP 5'UTR luciferase reporter, primary screen, SH-SY5Y cells | SH-SY5Y APP 5'UTR luciferase reporter, luminescence; zero percent = DMSO vehicle wells | 190,000 compounds, 1% hits | AID 1276, 2008 | activation, % at 2 µM;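 active = activation above a set limit, based on mean plus 3 SD of controls, cut at about 140% in these data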
STAT3 act-1: IL-6 driven STAT3 reporter potentiators, primary screen, U3A cells, luciferase, luminescence, MLSCN library; IL-6 STAT3-luciferase reporter; 100% = signal with IL-6 EC80 alone; activation (% of control), % at 5.6 µM; 190,000 compounds, 0.91% hits;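 active = activation above the screen-wide mean of compound activation plus 3 SD, cut at about 130% in these data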
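Test system: Human STAT1-deficient U3A cells with stable STAT3-luciferase reporter | Also added: Interleukin-6, 33 ng/mL | Timing: Compound pre-incubation 1 h before IL-6, then 6 h stimulation at 37 °C | Technique: Luciferase reporter luminescence | Read-out: Percent of IL-6-only median luminescence | Benchmarks: IL-6-only wells as 100% reference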
STAT3 inh: IL-6 driven STAT3 reporter inhibitors, primary screen, U3A cells, luciferase, luminescence, MLSCN library; IL-6 STAT3-luciferase reporter; host cell line lacks STAT1; AID 862, 2007; inhibition, % at 5.5 µM; 190,000 compounds, 0.89% hits;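 active = inhibition above the mean inhibition across all screened compounds plus 3 SD, cut at about 44% in these data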
NF-kB neuron act: activators of NF-kB expression in neurons, primary screen, cell-based, HTS; AID 1239, 2008; 190,000 compounds, 1.6% hits; human neuronal cells, NF-kB reporter expression; stronger effect = higher value; fold change at 12.5 µM; in the data active = fold change above about 3.3
STAT1 act-1: STAT1 signaling activators, primary screen, cell-based, HTS, luciferase reporter; AID 932, 2007; NIH 3T3 STAT1-luciferase reporter, IFN-gamma, luminescence; 100% = IFN-gamma alone, no compound; activation (% of control), % at 5.5 µM; 200,000 compounds, 2.6% hits;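 active = activation above the screen-wide mean activation plus 3 SD, cut at about 130% in these data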
STAT3 act-2: STAT3 reporter potentiators, retest of hits, confirmation, U3A cells, luciferase, luminescence; shares compounds with STAT3 act-1; IL-6 potentiation; U3A cells lack STAT1; 100 means same as IL-6 alone; potentiation (% of control), % at 5.7 µM; 1,200 compounds, 64% hits; AID 1267, 2008;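 active = percent activation of the STAT3 luciferase reporter above a set limit taken from the earlier primary screen, cut at about 130% in these data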
NFkB act STAT3ct: NF-kB reporter activators in human cells, counter-screen for STAT3 activator project. 1,200 compounds, 11% hits. shares compounds with STAT3 act-1. AID 1309, 2008. NF-kappaB reporter activation. activation (% of control), % at 5.7 µM; in the data active = activation above about 120%;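 also: reporter induced by TNF-alpha stimulation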
STAT1 act-2: STAT1 reporter activators, IFN-gamma induced, counter-screen for STAT3 activator project, cell-based, NIH 3T3, luciferase luminescence | shares compounds with STAT3 act-1 | activation (% of control), % at 5.7 µM | 1,200 compounds, 13% hits | NIH 3T3 STAT1-luciferase reporter;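 active = activation above the solvent-only control well mean plus 3 SD, set per screening run, cut at about 120% in these data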
Of the large screens only hits and unclear results are named; the others gave an inactive call (follow-up assays come after a bar, where shown). Sampled rows, rich in hits. Any-hit rate of the full collection: about 4.9%.

O=C(Nc1ccccc1N1CCN(C(=O)c2ccccc2)CC1)c1cc2ccccc2o1	STAT3 act-1 142 | STAT3 act-2 inactive | NFkB act STAT3ct inactive | STAT1 act-2 inactive
O=C(COc1ccc(-c2ccccc2)cc1)N1CCCC1	none
COc1ccccc1/C=N/NC(=O)C1=NNC(c2ccccc2)(c2ccccc2)C1	STAT3 act-1 149 | STAT3 act-2 inactive | NFkB act STAT3ct inactive | STAT1 act-2 inactive
Cc1ccc(O)c(N=CC2=C(O)c3ccccc3C2=O)c1	STAT3 act-1 149, NF-kB neuron act 4.2 | STAT3 act-2 138 | NFkB act STAT3ct 128 | STAT1 act-2 inactive
Cc1ccc(C(=O)Nc2cccc(C(=O)N3CCOCC3)c2)cc1	none
O=C(c1cccc(F)c1)N1CCc2ccccc21	STAT3 act-1 145 | STAT3 act-2 inactive | NFkB act STAT3ct inactive | STAT1 act-2 inactive
COc1ccc(CCNC(=O)c2cc(-c3cccs3)on2)cc1OC	none
N#C/C(=C(/O)CSc1ncn[nH]1)c1nc2ccccc2[nH]1	STAT3 act-1 143 | STAT3 act-2 152 | NFkB act STAT3ct inactive | STAT1 act-2 inactive
COc1cc(/C=N/Nc2snc(SC)c2C#N)ccc1O	STAT3 act-1 148 | STAT3 act-2 136 | NFkB act STAT3ct inactive | STAT1 act-2 inactive
Cc1cccc(C2c3[nH]c4ccccc4c3CCN2C(=O)c2cn(C)c3ccccc3c2=O)n1 (configuration not stated)	STAT3 act-1 136 | STAT3 act-2 inactive | NFkB act STAT3ct inactive | STAT1 act-2 inactive
Cn1nc(-c2ccc(Cl)cc2)c2cc(C(=O)NCC3CCCO3)sc21 (configuration not stated)	STAT3 act-1 167 | STAT3 act-2 147 | NFkB act STAT3ct inactive | STAT1 act-2 inactive
O=S(=O)(c1ccccc1)n1ccc2ccccc21	STAT3 act-1 139 | STAT3 act-2 inactive | NFkB act STAT3ct inactive | STAT1 act-2 inactive
Cc1oc(-c2ccccc2)nc1CC(=O)O	none
Cc1cc(C)n2nc(N)c(N=Nc3ccc(Cl)cc3)c2n1	none
O=C1C(Cl)=C(N2CCN(c3ccccc3[N+](=O)[O-])CC2)C(=O)c2ccccc21	STAT3 act-1 145 | STAT3 act-2 135 | NFkB act STAT3ct inactive | STAT1 act-2 inactive
Cc1cc(C)n2nc(SCc3nnc(-c4ccccc4Br)o3)nc2n1	none
COc1cc(-c2nc3ccccc3s2)ccc1O	STAT3 act-1 141 | STAT3 act-2 135 | NFkB act STAT3ct inactive | STAT1 act-2 121
Oc1oc(-c2cccc3ccccc23)nc1/C=N/c1nccs1	none
Cc1nn2c(-c3cccc(NC(=O)c4ccco4)c3)nnc2c2ccccc12	none
CC(=O)OCC(=O)c1c[nH]c2ccccc12	none
CN(C)CCCNC(=S)NCCNc1nc2cc3c(cc2cc1C#N)OCO3	none
Cc1c(C(=O)Nc2nc3ccccc3[nH]2)oc2c(Cl)cccc12	STAT3 act-1 143.4 | STAT3 act-2 177.8 | NFkB act STAT3ct 120.9 | STAT1 act-2 122.1
Cc1cc(C)n(-c2nnc3n2N=C(c2c[nH]c4ccccc24)CS3)n1	STAT3 act-1 158 (no result: APP 5'UTR act) | STAT3 act-2 154 | NFkB act STAT3ct inactive | STAT1 act-2 inactive
O=c1oc(-c2cccs2)nc2scc(-c3cccs3)c12	APP 5'UTR act 200, STAT3 act-1 140 | STAT3 act-2 inactive | NFkB act STAT3ct inactive | STAT1 act-2 inactive
Cc1ccsc1CN(C)Cc1nc(C2CC2)no1	none
N#C/C(=C\Nc1ccc2cn[nH]c2c1)c1nc(-c2ccc(Cl)cc2)cs1	STAT3 act-1 148 | STAT3 act-2 inactive | NFkB act STAT3ct inactive | STAT1 act-2 inactive
CCOC(=O)C1CCCN(C(=S)Nc2cccc(Cl)c2)C1 (configuration not stated)	none
Cc1ccc(N=C2NC(=O)/C(=C\c3ccc(C)s3)S2)cc1	none
N#Cc1c(C(F)(F)F)cc(-c2ccc(Cl)c(Cl)c2)nc1SCCN1CCOCC1	STAT3 act-1 160 | STAT3 act-2 146 | NFkB act STAT3ct inactive | STAT1 act-2 inactive
Brc1ccc2ncnc(Nc3cccc4ccccc34)c2c1	STAT3 act-1 147 | STAT3 act-2 163 | NFkB act STAT3ct inactive | STAT1 act-2 inactive
COc1ccc(NC(=O)C2=Cc3cccc(OC)c3OC2)cc1	none
NC(=O)Cn1c(=O)n(Cc2ccco2)c(=O)c2c3c(sc21)CCCCC3	STAT3 act-1 147 | STAT3 act-2 inactive | NFkB act STAT3ct inactive | STAT1 act-2 inactive
O=C1NC(c2cccc([N+](=O)[O-])c2)Oc2ccccc21 (configuration not stated)	none
COCc1cc(C)nc2sc(C(=O)NN)c(-n3cccc3)c12	STAT3 act-1 137 | STAT3 act-2 139 | NFkB act STAT3ct inactive | STAT1 act-2 inactive
Cc1ccc(C)c(Nc2ncnc(N)c2[N+](=O)[O-])c1	none
O=C(Cn1ncc(N2CCOCC2)c(Br)c1=O)c1ccc(Cl)cc1	none
COc1ccc(-c2nc3ccccc3nc2-c2ccccc2)cc1	none
CCOC(=O)C(C)Sc1nc2c([nH]c3ccccc32)c(=O)n1C (configuration not stated)	none
COc1cc([C@@H]2c3cc4c(cc3[C@H](O)[C@H]3COC(=O)[C@H]23)OCO4)cc(OC)c1OC	STAT3 act-1 152, NF-kB neuron act 3.9 | STAT3 act-2 inactive | NFkB act STAT3ct 164 | STAT1 act-2 inactive
COC(=O)c1cc2ccsc2n1CC(=O)Nc1cc(Cl)ccc1OC	STAT3 act-1 152 | STAT3 act-2 147 | NFkB act STAT3ct inactive | STAT1 act-2 inactive
COc1ccc2nc(N=Nc3c(O)ccc4ccccc34)sc2c1	STAT3 act-1 137 | STAT3 act-2 inactive | NFkB act STAT3ct inactive | STAT1 act-2 inactive
COC(=O)C1=C(C)Nc2c(c(=O)n(C)c(=O)n2C)C1c1ccc(Cl)cc1 (configuration not stated)	none
CCc1ccc(OCC(=O)N/N=C2\CC(=O)c3ccccc32)cc1	STAT3 act-1 146 | STAT3 act-2 inactive | NFkB act STAT3ct inactive | STAT1 act-2 inactive
Cc1nn(C)c(C(=O)N2CCc3ccccc32)c1Cl	STAT3 act-1 144 (no result: NF-kB neuron act) | STAT3 act-2 inactive | NFkB act STAT3ct inactive | STAT1 act-2 inactive
